# Source: PubChem BioAssay (several laboratories)
# MC4R barr agon = human MC4R agonism via beta-arrestin | U2OS MC4R beta-arrestin complementation, luminescence; percent of melanotan II response, DMSO zero | 360,000 tested, 0.98% active | activation, % at 8.9 µM;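 active = activation above a per-plate cutoff, the mean activation of sample wells on that plate plus 3 SD, cut at about 8% in these data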
# Target sequence (P32245 whole entry, looked up): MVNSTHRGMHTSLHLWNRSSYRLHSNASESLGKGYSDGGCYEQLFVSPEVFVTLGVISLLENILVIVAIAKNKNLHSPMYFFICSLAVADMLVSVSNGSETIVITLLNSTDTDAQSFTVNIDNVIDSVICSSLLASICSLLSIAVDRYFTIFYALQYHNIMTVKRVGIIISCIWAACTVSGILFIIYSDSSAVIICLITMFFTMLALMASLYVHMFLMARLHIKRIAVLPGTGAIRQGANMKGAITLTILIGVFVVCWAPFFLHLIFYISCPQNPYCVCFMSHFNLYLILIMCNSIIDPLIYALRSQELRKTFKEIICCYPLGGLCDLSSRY
# H9c2 TAG inh = reduces triacylglycerol accumulation in H9c2 cells; Nile Red lipid (TAG) fluorescence; cells loaded with 200 µM oleic acid; inhibition, % at 12.5 µM; 230,000 tested, 0.66% active; AID 651582;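 active = pattern-corrected inhibition of lipid staining of at least 50% with the nuclear-stain viability signal not falling by more than 50%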;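 note: 0% = DMSO wells and 100% = triacsin C control wells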
# NTR1 agonist = agonists of human neurotensin receptor NTR1; P30989; NTR1-U2OS beta-arrestin-GFP spot imaging, agonist mode; activation, % at 20 µM; 330,000 tested, 0.17% active; AID 493036;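 active = activation at or above 40% of the spot to cytoplasm intensity ratio, with at least 20 cells analyzed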;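 note: 0% = DMSO without peptide and 100% = 100 nM NTR1 peptide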
# MC4R antagonist = blocks human MC4R cAMP signaling; P32245; MC4R-expressing cells, MTII-stimulated cAMP, LANCE TR-FRET; inhibition, % at 6.5 µM; 360,000 tested, 0.48% active; AID 540295;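 active = inhibition above its plate's cutoff, the mean of tested wells on that plate plus 3 SD, cut at about 29% in these data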;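 note: 0% = Melanotan II alone and 100% = Melanotan II plus saturating MCL0020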
#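 System: U2OS cells stably expressing human melanocortin 4 receptor (MC4R). Reagent: Melanotan II challenge after compound preincubation. Doses: 6.5 µM. Times: 30-min compound, 1-h challenge, 1-h detection, room temperature. Measured by: TR-FRET with Eu-cAMP and labeled anti-cAMP, 671 nm. Replicates: singlicate.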
# aDG glyco up = alpha-DG glycosylation activation; Pro5-aDG cells, alpha-DG glycosylation AlphaScreen (IIH6); 0% Pro5, 100% B10-LARGE cell signal; activation, % at 10 µM; 360,000 tested, 0.22% active;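 active = activation of at least 8% versus controls, or a plate z-score of at least 8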;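 note: Pro5 are CHO cells carrying HIG-tagged alpha-DG that lacks glycosylation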
# Tb MetRS inh = blocks T. brucei methionyl-tRNA synthetase activity; purified T. brucei MetRS, ATP depletion, Kinase-Glo luminescence; inhibition, % at 11.9 µM; 360,000 tested, 0.4% active;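 active = inhibition above a per-plate cutoff of the control wells' mean inhibition plus 3 SD, cut at about 5.5% in these data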;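 note: 0% = DMSO wells median and 100% = median of wells with control inhibitor compound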
#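 Dosing: 11.9 µM compound single dose, 0.9% DMSO; Assay system: purified T. brucei MetRS enzyme; Measured by: Kinase-Glo luciferase luminescence reporting remaining unconsumed ATP; Schedule: 15 min plus 2 h at 25 °C.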
# MC4R barr conf = human MC4R beta-arrestin agonism confirmation | shares compounds with MC4R barr agon | U2OS MC4R beta-arrestin recruitment, luminescence; scaled DMSO 0%, Melanotan II 100% | activation, % at 8.9 µM | 2,400 tested, 31% active | AID 602192;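 active = mean activation across replicates above the hit cutoff set in the earlier primary screen, cut at about 8% in these data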
# MOR DOR agonist = activates mu-delta opioid heterodimer, MC4R agonist counter-screen | shares compounds with MC4R barr agon | U2OS PathHunter beta-arrestin, beta-gal luminescence; percent of deltorphin B response, DMSO zero | activation, % at 9.2 µM | 2,400 tested, 5.8% active;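 active = mean activation across replicates exceeds the hit threshold derived in the earlier primary screen, cut at about 18% in these data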;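 note: 100% = deltorphin B at 0.9 µM final and 0% = DMSO alone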
# * hit, by the source's call; · = no result given. Most compounds without a hit are left out; they make up all but 2.4% or so of the library.
SMILES,MC4R barr agon,H9c2 TAG inh,NTR1 agonist,MC4R antagonist,aDG glyco up,Tb MetRS inh,MC4R barr conf,MOR DOR agonist
CN1OC[C@@H]2CN(C(=O)Nc3ccccc3)[C@H](c3ccc(N4CCCCC4)cc3)C[C@@H]21,·,·,·,·,0,0,·,·
CC(=O)N(C1=C(N)C(=O)c2ccccc2C1=O)C(C)C,-1,-5,0,8,2,0,·,·
C#CCn1c(=NC(=O)c2ccc(Cl)s2)sc2cccc(OC)c21,15*,9,9,9,0,-1,6,2
Cc1ccc(S(=O)(=O)N2CCOCC2)cc1C(=O)NCCCN1CCCC1=O,0,-13,·,7,0,0,·,·
CN(Cc1ccccc1)C(=O)CN1CCN(S(=O)(=O)c2ccccc2F)CC1,2,-7,·,0,0,0,·,·
COc1ccc(C)cc1NC(=O)COC(=O)c1ccc2c(c1)OCCO2,10*,-16,1,1,0,0,-2,17
CCCCCCCCCCCCCCCC[n+]1cccc2ccccc21,18*,·,1,-8,0,-1,34*,23*
O=C(O)C1CCC2CCCC21 (configuration not stated),·,·,·,·,0,0,·,·
COc1ccc(/C=N/Nc2cc(C)nc3ccc(OC)cc23)c(OC)c1,32*,·,17,-12,0,0,57*,43*
Cc1ccc2nc(-c3cccc(Br)c3)c(Cc3ccccc3)n2c1,·,·,·,·,0,0,·,·
COc1ccc(OC)c(CNc2nc3ccccc3n2CCN2CCCCC2)c1,-2,·,-2,-4,1,-1,·,·
Cc1ccc(C(C)C)c(OCc2nn(CC(=O)c3ccc(Cl)cc3)c3[n+]2CCCCC3)c1,40*,136,28,14,0,-1,19*,34*
O=C(CNCC1CCCCC1)Nc1ccc(OC(F)(F)F)cc1,15*,-15,6,-3,0,0,8,9
COc1cc(C2c3cc4c(cc3OC(NNC(N)=O)C2C)OCO4)cc(OC)c1OC (configuration not stated),-2,46,·,-44,0,0,·,·
O=C1N/C(=C/c2cccn2-c2ccccc2)C(=O)N1Cc1ccc(F)cc1,17*,·,5,-7,0,0,2,5
CC1(C(=O)NCC(F)(F)F)CCN1C(=O)Cc1ccc(-c2ccccc2)cc1 (configuration not stated),-1,-9,·,3,1,0,·,·
Cc1ccc2nc(NC(=O)CCNS(=O)(=O)c3cccs3)sc2c1,0,23,0,3,0,-1,·,·
O=C(Cc1ccccc1)NCCc1ccc(Cl)cc1Cl,-2,·,2,10,0,0,·,·
O=C(OCC(=O)c1c[nH]c2ccccc12)c1cc2ccccc2cc1O,12*,·,10,-1,0,1,3,3
CCOC(=O)c1ccc(NC(=O)CSc2nnc(COc3ccccc3)n2C)cc1,11*,4,2,-3,0,-1,0,7
O=C(Nc1ccc(C(F)(F)F)cc1-c1ccccc1)c1ccccc1,13*,·,-1,-5,0,-1,2,4
Cc1ccc(-c2nnc(-c3ccc(NC(=O)Cc4cccs4)cc3)o2)cc1,36*,·,4,-2,0,-1,22*,5
CC(=O)c1ccc(Nc2nc(C(N)CCc3ccccc3)cs2)cc1 (configuration not stated),4,33,·,7,1,0,·,·
CNC(=S)N/N=C/c1c(C)nn(-c2cccc(Cl)c2)c1Cl,22*,·,3,-1,1,-1,3,5
